Calls of active or inactive are those of the source. No cut-off for these calls is given here.
Experiments:
Quadruplex DNA [1] = test: Stabilization of 5'-FAM and 3'-TAMRA-labeled c-MYC G-quadruplex (unknown origin) assessed as change in melting temperature at 1 uM by FRET assay; format: nucleic-acid assay; conditions: unidentified
How it was run: (§1)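 FRET melting of dual-labelled (5′-FAM/3′-TAMRA) promoter quadruplexes or duplex in 60 mM potassium cacodylate buffer, pH 7.4. ΔTm is taken against ligand-free Tm. The ligand was tested across a concentration series. Maximum measurable Tm is 93 °C.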

Quadruplex DNA [2] = test: Stabilization of 5'-FAM and 3'-TAMRA-labeled c-KIT1 G-quadruplex (unknown origin) assessed as change in melting temperature at 1 uM by FRET assay; format: nucleic-acid assay; conditions: unidentified; how it was run: as §1
Quadruplex DNA [3] = test: Stabilization of 5'-FAM and 3'-TAMRA-labeled c-KIT2 G-quadruplex (unknown origin) assessed as change in melting temperature at 1 uM by FRET assay; format: nucleic-acid assay; conditions: unidentified; how it was run: as §1
Quadruplex DNA [4] = test: Stabilization of 5'-FAM and 3'-TAMRA-labeled k-RAS G-quadruplex (unknown origin) assessed as change in melting temperature at 1 uM by FRET assay; format: nucleic-acid assay; conditions: unidentified; how it was run: as §1
dsDNA [5] = test: Stabilization of 5'-FAM and 3'-TAMRA-labeled dsDNA (unknown origin) assessed as change in melting temperature at 1 uM by FRET assay; format: nucleic-acid assay; how it was run: as §1
Quadruplex DNA [6] = test: Stabilization of 5'-FAM and 3'-TAMRA-labeled c-MYC G-quadruplex (unknown origin) assessed as change in melting temperature at 3 uM by FRET assay; format: nucleic-acid assay; conditions: unidentified; how it was run: as §1
dsDNA [7] = test: Stabilization of 5'-FAM and 3'-TAMRA-labeled dsDNA (unknown origin) assessed as change in melting temperature at 5 uM by FRET assay; format: nucleic-acid assay; how it was run: as §1
[8] = Selectivity for 5'-FAM and 3'-TAMRA-labeled c-MYC G-qudaruplex (unknown origin) over 5'-FAM and 3'-TAMRA-labeled c-KIT1 G-qudaruplex (unknown origin)
unidentified [9] = test: Selectivity for 5'-FAM and 3'-TAMRA-labeled c-MYC G-quadruplex (unknown origin) over 5'-FAM and 3'-TAMRA-labeled c-KIT2 G-quadruplex (unknown origin)
unidentified [10] = test: Selectivity for 5'-FAM and 3'-TAMRA-labeled c-MYC G-quadruplex (unknown origin) over 5'-FAM and 3'-TAMRA-labeled k-RAS G-quadruplex (unknown origin)
Quadruplex DNA [11] = test: Stabilization of 5'-FAM and 3'-TAMRA-labeled c-MYC G-quadruplex (unknown origin) assessed as change in melting temperature at 1 uM in presence of 100 nM to 10 uM dsDNA by FRET assay; format: nucleic-acid assay; conditions: unidentified
Quadruplex DNA [12] = test: Stabilization of 5'-FAM and 3'-TAMRA-labeled k-RAS G-quadruplex (unknown origin) assessed as change in melting temperature at 1 uM in presence of 100 nM to 10 uM dsDNA by FRET assay; format: nucleic-acid assay; conditions: unidentified
Quadruplex DNA [13] = test: Stabilization of 5'-FAM and 3'-TAMRA-labeled c-KIT1 G-quadruplex (unknown origin) assessed as change in melting temperature at 1 uM in presence of 100 nM to 10 uM dsDNA by FRET assay; format: nucleic-acid assay; conditions: unidentified
Quadruplex DNA [14] = test: Stabilization of 5'-FAM and 3'-TAMRA-labeled c-KIT2 G-quadruplex (unknown origin) assessed as change in melting temperature at 1 uM in presence of 100 nM to 10 uM dsDNA by FRET assay; format: nucleic-acid assay; conditions: unidentified
Quadruplex DNA [15] = test: Binding affinity to pre-annealed c-MYC G-quadruplex (unknown origin) assessed as hypochromacity at 20 uM in 10 mM Tris.HCl buffer containing 100 mM KCl at pH 7.4 by UV/Visible spectroscopy; format: nucleic-acid assay; conditions: unidentified
How it was run: (§2)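 UV–vis titration of 20 μM ligand with preannealed c-MYC quadruplex (0–1.4 equiv) in 100 mM KCl, 10 mM Tris·HCl, pH 7.4. Hypochromicity was followed at the 362 nm ligand band, because the 298 nm band overlaps DNA absorbance. Kd was fitted with the Hill 1 equation.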

Quadruplex DNA [16] = test: Binding affinity to pre-annealed c-MYC G-quadruplex (unknown origin) in 10 mM Tris.HCl buffer containing 100 mM KCl at pH 7.4 by UV/Visible spectroscopy; format: nucleic-acid assay, unidentified; how it was run: as §2
dsDNA [17] = test: Binding affinity to dsDNA (unknown origin) in 10 mM Tris.HCl buffer containing 100 mM KCl at pH 7.4 by UV/Visible spectroscopy; format: nucleic-acid assay
Quadruplex DNA [18] = test: Binding affinity to pre-annealed c-MYC G-quadruplex (unknown origin) assessed as increase in fluorescence intensity at 1 uM in 100 mM KCl, 10 mM Tris.HCl at pH 7.4 by fluorescence spectroscopy relative to untreated control; format: nucleic-acid assay; conditions: unidentified
How it was run: (§3)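 Fluorescence titration in 100 mM KCl, 10 mM Tris·HCl, pH 7.4. Excitation was 350 nm and emission was read at the 430 nm maximum. Ligand (1 μM for c-MYC) was titrated with increasing quadruplex or ds DNA, up to 20 equiv. Change in intensity was scored, and Kd was derived from the titration curves.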

Quadruplex DNA [19] = test: Binding affinity to pre-annealed c-MYC G-quadruplex (unknown origin) in 100 mM KCl, 10 mM Tris.HCl at pH 7.4 by fluorescence spectroscopy relative to untreated control; format: nucleic-acid assay, unidentified; how it was run: as §3
Quadruplex DNA [20] = test: Binding affinity to pre-annealed c-KIT1 G-quadruplex (unknown origin) in 100 mM KCl, 10 mM Tris.HCl at pH 7.4 by fluorescence spectroscopy relative to untreated control; format: nucleic-acid assay, unidentified; how it was run: as §3
Quadruplex DNA [21] = test: Binding affinity to pre-annealed c-KIT2 G-quadruplex (unknown origin) in 100 mM KCl, 10 mM Tris.HCl at pH 7.4 by fluorescence spectroscopy relative to untreated control; format: nucleic-acid assay, unidentified; how it was run: as §3
Quadruplex DNA [22] = test: Binding affinity to pre-annealed k-RAS G-quadruplex (unknown origin) in 100 mM KCl, 10 mM Tris.HCl at pH 7.4 by fluorescence spectroscopy relative to untreated control; format: nucleic-acid assay, unidentified; how it was run: as §3
dsDNA [23] = test: Binding affinity to 20 equivalents of dsDNA (unknown origin) in 100 mM KCl, 10 mM Tris.HCl at pH 7.4 by fluorescence spectroscopy relative to untreated control; format: nucleic-acid assay; how it was run: as §3
Quadruplex DNA [24] = test: Binding affinity to c-MYC G-quadruplex (unknown origin) assessed as induction of line broadening of imino protons by 1H-NMR spectroscopy; format: nucleic-acid assay; conditions: unidentified
How it was run: (§4)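 1D 1H NMR of c-MYC quadruplex DNA at different ligand:DNA ratios, monitoring imino and aromatic regions against partial signal assignments. Chemical shift perturbation or line broadening was noted separately at ratios below 1 and at ratios of 1 or above.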

Quadruplex DNA [25] = test: Binding affinity to c-MYC G-quadruplex (unknown origin) assessed as induction of chemical shift perturbations of imino protons by 1H-NMR spectroscopy; format: nucleic-acid assay; conditions: unidentified; how it was run: as §4
Quadruplex DNA [26] = test: Effect on parallel topology of c-MYC G-quadruplex (unknown origin) at 0 to 5 equivalent by CD spectroscopy; format: nucleic-acid assay; conditions: unidentified
HeLa [27] = test: Cytotoxicity against human HeLa cells incubated for 24 hrs by MTT assay; format: functional, cell-based
How it was run: (§5)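 MTT growth-inhibition assay in HeLa, A549 and mouse C2C12 cells. Cells given 0.1% DMSO served as control. IC50 values were reported.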

A549 = test: Cytotoxicity against human A549 cells incubated for 24 hrs by MTT assay; format: functional, cell-based; conditions: A549, 24 h; how it was run: as §5
C2C12 = test: Cytotoxicity against mouse C2C12 cells incubated for 24 hrs by MTT assay; format: cell-based; conditions: C2C12, 24 h; how it was run: as §5
Quadruplex DNA [28] = test: Stabilization of c-MYC G-quadruplex in human HeLa cells assessed as reduction in c-MYC mRNA level at 5 uM incubated for 24 hrs by RT-PCR method; format: cell-based; set-up: scale not given: the % may be the effect or the level left
How it was run: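 qRT-PCR on HeLa cells treated 24 h at 1.0, 2.5 or 5.0 μM. c-MYC mRNA was normalised to GAPDH and compared with 0.1% DMSO-treated control.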

HeLa [29] = test: Effect on GAPDH mRNA expression in human HeLa cells at 1 to 5 uM incubated for 24 hrs by RT-PCR method; format: ADME, cell-based
Quadruplex DNA [30] = test: Stabilization of c-MYC G-quadruplex in human HeLa cells assessed as reduction in c-MYC mRNA level at 5 uM incubated for 24 hrs by Western blot method; format: cell-based; set-up: scale not given: the % may be the effect or the level left; conditions: in the assay text read “c-MYC protein level” for “c-MYC mRNA level”
How it was run: (§6)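 Western blot of HeLa lysates after 24 h at 1, 2.5 or 5 μM, with DMSO control. c-MYC was probed, GAPDH served as loading control, and bands were quantified by densitometry.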

HeLa [31] = test: Effect on GAPDH protein expression in human HeLa cells at 1 to 5 uM incubated for 24 hrs by Western blot method; format: ADME, cell-based; how it was run: as §6
[32] = Drug localization in nucleus of human HeLa cells at 5 uM incubated for 2 hrs by fluorescence microscopy; format: ADME, subcellular
How it was run: (§7)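 Intrinsic ligand fluorescence imaged by fluorescence microscopy in HeLa cells after 2 h at 5.0 μM. Merged images were used to assign nuclear versus cytoplasmic localisation.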

[33] = Drug localization in cytoplasm of human HeLa cells at 5 uM incubated for 2 hrs by fluorescence microscopy; format: ADME, subcellular; how it was run: as §7
HeLa [34] = test: Cell cycle arrest in human HeLa cells assessed as accumulation at subG1 phase at 5 uM incubated for 24 hrs by propidium iodide staining based flow cytometry (reference value: 2.2%); format: functional
HeLa [35] = test: Cell cycle arrest in human HeLa cells assessed as accumulation at G0/G1 phase at 5 uM incubated for 24 hrs by propidium iodide staining based flow cytometry (reference value: 61.5%); format: functional
HeLa [36] = test: Cell cycle arrest in human HeLa cells assessed as accumulation at S phase at 5 uM incubated for 24 hrs by propidium iodide staining based flow cytometry (reference value: 10.8%); format: functional
HeLa [37] = test: Cell cycle arrest in human HeLa cells assessed as accumulation at G2/M phase at 5 uM incubated for 24 hrs by propidium iodide staining based flow cytometry (reference value: 25.5%); format: functional
HeLa [38] = test: Induction of apoptosis in human HeLa cells assessed as viable cell level at 5 uM incubated for 24 hrs by Annexin V-FITC staining based flow cytometry; format: functional
HeLa [39] = test: Induction of apoptosis in human HeLa cells assessed as early apoptotic cells level at 5 uM incubated for 24 hrs by Annexin V-FITC staining based flow cytometry (reference value: 1.1%); format: functional
HeLa [40] = test: Induction of apoptosis in human HeLa cells assessed as late apoptotic cells level at 5 uM incubated for 24 hrs by Annexin V-FITC staining based flow cytometry (reference value: 0.8%); format: functional
HeLa [41] = test: Induction of apoptosis in human HeLa cells assessed as necrotic cells level at 5 uM incubated for 24 hrs by Annexin V-FITC staining based flow cytometry (reference value: 0.1%); format: functional

## CN(C)CCCNC(=O)c1ccc(Nc2ccc(-c3ccc(Nc4ccc(C(=O)NCCCN(C)C)cc4)c4ccccc34)c3ccccc23)cc1
Quadruplex DNA [1]
  ΔTm: 15 °C
Quadruplex DNA [2]
  ΔTm: 9 °C
Quadruplex DNA [3]
  ΔTm: 7 °C
Quadruplex DNA [4]
  ΔTm: 18 °C
dsDNA [5]
  ΔTm: 1 °C
Quadruplex DNA [6]
  ΔTm: 23 °C
dsDNA [7]
  Activity: inactive
[8]
  Selectivity ratio: 3 to 5
Unidentified [9]
  Selectivity ratio: 3 to 5
Unidentified [10]
  Selectivity ratio: 3 to 5
Quadruplex DNA [11]
  Activity: Active
Quadruplex DNA [12]
  Activity: Active
Quadruplex DNA [13]
  Activity: Active
Quadruplex DNA [14]
  Activity: Active
Quadruplex DNA [15]
  Activity: 18%
Quadruplex DNA [16]
  Kd: 22.6 µM
dsDNA [17]
  Activity: inactive
Quadruplex DNA [18]
  fold change (FC): 1.2
Quadruplex DNA [19]
  Kd: 21.4 µM
Quadruplex DNA [20]
  Kd: 19.4 µM
Quadruplex DNA [21]
  Kd: 14.1 µM
Quadruplex DNA [22]
  Kd: 13 µM
dsDNA [23]
  Activity: inactive
Quadruplex DNA [24]
  Activity: Active
Quadruplex DNA [25]
  Activity: Active
Quadruplex DNA [26]
  Activity: inactive
HeLa [27]
  IC50: 7.24 µM
A549
  IC50: ≥ 40 µM
C2C12
  IC50: ≥ 40 µM
Quadruplex DNA [28]
  Activity: 27%
HeLa [29]
  Activity: Non-Toxic
Quadruplex DNA [30]
  Activity: 36%
HeLa [31]
  Activity: Non-Toxic
[32]
  Drug uptake: Active
[33]
  Drug uptake: Active
HeLa [34]
  Activity: 39.2%
HeLa [35]
  Activity: 46.9%
HeLa [36]
  Activity: 5.3%
HeLa [37]
  Activity: 8.6%
HeLa [38]
  Activity: Active
HeLa [39]
  Activity: 37.9%
HeLa [40]
  Activity: 3.6%
HeLa [41]
  Activity: 0.5%

Source: ChEMBL document CHEMBL4428054, “Synthesis of Fluorescent Binaphthyl Amines That Bind c-MYC G-Quadruplex DNA and Repress c-MYC Expression” (J Med Chem, 2016)
